Data: ChEMBL document CHEMBL4152308, “Synthesis and biological evaluation of novel 2-oxo-1,2-dihydroquinoline-4-carboxamide derivatives for the treatment of esophageal squamous cell carcinoma” (Eur J Med Chem, 2018)
Activity calls are given as the source filed them. The calls are words filed in the database; no cut-off is given here.

Experiments:
KYSE-70 cell line [1] = assay: Antiproliferative activity against human KYSE-70 cells after 72 hrs by MTT assay; assay type: functional, cell-based; conditions: KYSE-70, 72 h
How it was run: (§1)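 Cells grown as monolayers at 37 °C, 5% CO2, mycoplasma-checked, in exponential phase. Cells seeded in 96-well plates, 24 h attachment, then compound added for 72 h. MTT 0.3 mg/mL for 3 h at 37 °C, DMSO solubilization, absorbance at 570 nm. Inhibition = (1 − A/C) × 100%. IC50 from log(concentration) vs % inhibition plot; triplicate wells, SD from ≥3 independent experiments.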

KYSE-410 [2] = assay: Antiproliferative activity against human KYSE410 cells after 72 hrs by MTT assay; assay type: functional, cell-based; conditions: KYSE-410, 72 h; how it was run: as §1
KYSE-410 [3] = assay: Cell cycle arrest in human KYSE410 cells assessed as accumulation at G2 phase at 1 uM after 24 to 48 hrs by propidium iodide staining based flow cytometry (reference value: 12.2%); assay type: functional
KYSE-410 [4] = assay: Cell cycle arrest in human KYSE410 cells assessed as accumulation at G2 phase at 5 uM after 24 to 48 hrs by propidium iodide staining based flow cytometry (reference value: 12.2%); assay type: functional
KYSE-410 [5] = assay: Cell cycle arrest in human KYSE410 cells assessed as accumulation at G1 phase at 1 uM after 24 to 48 hrs by propidium iodide staining based flow cytometry (reference value: 65.4%); assay type: functional
SK-OV-3 = assay: Antiproliferative activity against human SKOV3 cells after 72 hrs by MTT assay; assay type: functional, cell-based; conditions: SK-OV-3, 72 h; how it was run: as §1
KYSE-410 [6] = assay: Cell cycle arrest in human KYSE410 cells assessed as accumulation at S phase at 1 uM after 24 to 48 hrs by propidium iodide staining based flow cytometry (reference value: 22.3%); assay type: functional
OVCAR-8 = assay: Antiproliferative activity against human OVCAR8 cells after 72 hrs by MTT assay; assay type: functional, cell-based; conditions: OVCAR-8, 72 h; how it was run: as §1
KYSE-410 [7] = assay: Cell cycle arrest in human KYSE410 cells assessed as accumulation at G1 phase at 5 uM after 24 to 48 hrs by propidium iodide staining based flow cytometry (reference value: 65.4%); assay type: functional
KYSE-410 [8] = assay: Cell cycle arrest in human KYSE410 cells assessed as accumulation at S phase at 5 uM after 24 to 48 hrs by propidium iodide staining based flow cytometry (reference value: 22.3%); assay type: functional
MIA PaCa-2 [9] = assay: Antiproliferative activity against human MIAPaCa2 cells after 72 hrs by MTT assay; assay type: functional, cell-based; conditions: MIA PaCa-2, 72 h; how it was run: as §1
KYSE-410 [10] = assay: Induction of autophagy in human KYSE410 cells assessed as increase in LC3B level at 10 to 50 uM after 24 hrs by Western blot analysis; assay type: functional, cell-based
How it was run: (§2)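 Cells treated 24 h at indicated concentrations, with bafilomycin for induced-LC3B readouts. Lysis in RIPA with protease inhibitors, BCA protein assay, samples heated 5 min at 100 °C. Equal protein run on 15% SDS-PAGE, transferred to PVDF. Anti-LC3B primary overnight at 4 °C, GAPDH as loading control, anti-rabbit secondary, TBST washes.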

KYSE-70 cell line [11] = assay: Inhibition of colony formation in human KYSE-70 cells at 0.4 to 30 uM after 7 days by crystal violet staining based assay; assay type: functional, cell-based
How it was run: (§3)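 Seeding at 250 cells/well in 96-well plates, attached 24 h, then serial compound dilutions added at 37 °C. Culture continued 7 days until colonies formed. Colonies washed, stained with 2% crystal violet for 1 h, then rinsed thoroughly with water.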

KYSE-410 [12] = assay: Inhibition of colony formation in human KYSE410 cells at 0.4 to 30 uM after 7 days by crystal violet staining based assay; assay type: functional, cell-based; how it was run: as §3
KYSE-410 [13] = assay: Inhibition of autophagy in human KYSE410 cells assessed as decrease in bafilomycin-induced LC3B level at 1 to 10 uM after 24 hrs by Western blot analysis; assay type: functional, cell-based; how it was run: as §2
MIA PaCa-2 [14] = assay: Inhibition of autophagy in human MIAPaCa2 cells assessed as decrease in bafilomycin-induced LC3B level at 1 to 10 uM after 24 hrs by Western blot analysis; assay type: functional, cell-based; how it was run: as §2

Row | Structure (SMILES) | IC50 (KYSE-70 cell line [1]) [µM] | IC50 (KYSE-410 [2]) [µM] | also measured
1 | O=C(Nc1cccc(F)c1)c1cc(=O)[nH]c2cc(-c3cccnc3F)ccc12 | > 20 | 11.6 | 
2 | O=C(Nc1cc(F)cc(F)c1)c1cc(=O)[nH]c2cc(C(F)(F)F)ccc12 | 14.2 | 17.9 | 
3 | Cc1ccc(-c2ccc3c(C(=O)Nc4cccc(F)c4)cc(=O)[nH]c3c2)cc1 | > 20 | > 20 | 
4 | O=C(Nc1cccc(F)c1)c1cc(=O)[nH]c2cc(-c3ccsc3)ccc12 | 5.1 | 4.3 | Activity (KYSE-410 [3]): 14.7%; Activity (KYSE-410 [4]): 54.9%; Activity (KYSE-410 [5]): 63.6%; IC50 (SK-OV-3): 6.7 µM; Activity (KYSE-410 [6]): 21.7%; IC50 (OVCAR-8): 13.4 µM; Activity (KYSE-410 [7]): 22.6%; Activity (KYSE-410 [8]): 22.4%; IC50 (MIA PaCa-2 [9]): 4.5 µM
5 | CCN(CC)CCCC(C)Nc1ccc2c(C(=O)Nc3cccc(F)c3)cc(=O)[nH]c2c1 (stereo not drawn) | > 20 | > 20 | Activity (KYSE-410 [10]): Active
6 | COc1cccc(NC(=O)c2cc(=O)[nH]c3cc(Br)ccc23)c1 | > 20 | > 20 | 
7 | COc1ccc(OC)c(NC(=O)c2cc(=O)[nH]c3cc(Br)ccc23)c1 | > 20 | > 20 | 
8 | COc1cccc2c(C(=O)Nc3cc(F)cc(F)c3)cc(=O)[nH]c12 | > 20 | > 20 | 
9 | CCN(CC)CCCC(C)Nc1ccnc2cc(Cl)ccc12 (stereo not drawn) [CHLOROQUINE] |  |  | Activity (KYSE-410 [3]): 13.7%; Activity (KYSE-410 [4]): 11.3%; Activity (KYSE-410 [5]): 65.6%; Activity (KYSE-410 [6]): 20.7%; Activity (KYSE-410 [7]): 64.3%; Activity (KYSE-410 [8]): 24.4%
10 | O=C(Nc1cc(F)cc(F)c1)c1cc(=O)[nH]c2cc(Cl)ccc12 | 9 | 11 | 
11 | O=C(Nc1ccc(F)cc1)c1cc(=O)[nH]c2cc(Br)ccc12 | > 20 | > 20 | 
12 | O=C(Nc1cccc(F)c1)c1cc(=O)[nH]c2cc(-c3ccccc3)ccc12 | > 20 | > 20 | 
13 | O=C(Nc1cccc(OC(F)(F)F)c1)c1cc(=O)[nH]c2cc(Br)ccc12 | > 20 | 14 | 
14 | O=C(Nc1cccc(Cl)c1)c1cc(=O)[nH]c2cc(Br)ccc12 | > 20 | > 20 | 
15 | COc1ccc(NC(=O)c2cc(=O)[nH]c3cc(Br)ccc23)cc1 | > 20 | > 20 | 
16 | CC(=O)c1ccc(-c2ccc3c(C(=O)Nc4cccc(F)c4)cc(=O)[nH]c3c2)cc1 | > 20 | > 20 | 
17 | CC(C)(C)c1ccc(NC(=O)c2cc(=O)[nH]c3cc(Br)ccc23)cc1 | > 20 | > 20 | inhibition (KYSE-70 cell line [11]): inactive; inhibition (KYSE-410 [12]): inactive
18 | O=C(Nc1cccc(F)c1)c1cc(=O)n(O)c2ccccc12 | > 20 | > 20 | 
19 | O=C(Nc1cc(F)cc(F)c1)c1cc(=O)[nH]c2cc(O)ccc12 | > 20 | > 20 | 
20 | O=C(Nc1cccc(F)c1)c1cc(=O)[nH]c2cc(-c3ccc(F)cc3)ccc12 | 3.3 | 10.3 | IC50 (SK-OV-3): 16.6 µM; IC50 (OVCAR-8): 22.3 µM; IC50 (MIA PaCa-2 [9]): 19.3 µM
21 | O=C(Nc1ccc(F)cc1F)c1cc(=O)[nH]c2cc(Br)ccc12 | > 20 | > 20 | 
22 | COc1ccccc1NC(=O)c1ccnc2cc(Br)ccc12 | > 20 | > 20 | 
23 | O=C(Nc1cc(F)ccc1F)c1cc(=O)[nH]c2cc(Br)ccc12 | > 20 | > 20 | 
24 | COc1ccc2c(C(=O)Nc3cc(F)cc(F)c3)cc(=O)[nH]c2n1 | > 20 | > 20 | 
25 | CCN(CC)CCCC(C)Nc1ccc(NC(=O)c2cc(=O)[nH]c3cc(F)ccc23)cc1F (stereo not drawn) | > 20 | > 20 | Activity (KYSE-410 [10]): Active
26 | O=C(Nc1cc(F)c(F)c(F)c1)c1cc(=O)[nH]c2cc(Br)ccc12 | > 20 | > 20 | 
27 | O=C(Nc1cccc(F)c1)c1cc(=O)[nH]c2cc(C3=CCOCC3)ccc12 | 10.5 | 12.1 | IC50 (SK-OV-3): 13.3 µM; IC50 (OVCAR-8): 21.8 µM; IC50 (MIA PaCa-2 [9]): 8.8 µM
28 | C#Cc1ccc2c(C(=O)Nc3cccc(F)c3)cc(=O)[nH]c2c1 | 9.5 | 9.7 | 

Row | Structure (SMILES) | IC50 (KYSE-70 cell line [1]) [µM] | IC50 (KYSE-410 [2]) [µM] | also measured
29 | COc1ccc2c(C(=O)Nc3cc(F)cc(F)c3)cc(=O)[nH]c2c1 | > 20 | > 20 | 
30 | COc1ccc(-c2ccc3c(C(=O)Nc4cccc(F)c4)cc(=O)[nH]c3c2)cc1 | > 20 | 18 | 
31 | O=C(c1ccnc2cc(Br)ccc12)N1CCCCC1 | > 20 | > 20 | 
32 | C=Cc1ccc2c(C(=O)Nc3cccc(F)c3)cc(=O)[nH]c2c1 | 9.7 | 13.6 | 
33 | O=C(Nc1ccc(F)cc1)c1ccnc2cc(Br)ccc12 | > 20 | > 20 | 
34 | COc1ccccc1NC(=O)c1cc(=O)[nH]c2cc(Br)ccc12 | > 20 | > 20 | 
35 | Nc1ccc(-c2ccc3c(C(=O)Nc4cccc(F)c4)cc(=O)[nH]c3c2)cc1 | > 20 | > 20 | 
36 | O=C(Nc1cccc(F)c1)c1cc(=O)n(Cc2ccccc2)c2cc(Br)ccc12 | > 20 | > 20 | 
37 | O=C(Nc1cccc(F)c1)c1cc(=O)[nH]c2cc(Br)ccc12 | 8.9 | 7.3 | Activity (KYSE-410 [3]): 13%; Activity (KYSE-410 [4]): 22.4%; Activity (KYSE-410 [5]): 61.9%; inhibition (KYSE-410 [13]): Active; IC50 (SK-OV-3): 10.6 µM; Activity (KYSE-410 [6]): 25.1%; IC50 (OVCAR-8): 5.8 µM; inhibition (MIA PaCa-2 [14]): Active; Activity (KYSE-410 [7]): 53.6%; Activity (KYSE-410 [8]): 24%; IC50 (MIA PaCa-2 [9]): 7.5 µM
38 | O=C(Nc1ccc(OC(F)(F)F)cc1)c1cc(=O)[nH]c2cc(Br)ccc12 | > 20 | > 20 | 
39 | O=C(Nc1cccc(F)c1)c1cc(=O)[nH]c2cc(C3CC3)ccc12 | > 20 | > 20 | 
40 | O=C(Nc1ccc(Cl)cc1)c1cc(=O)[nH]c2cc(Br)ccc12 | > 20 | > 20 | 
41 | O=C(c1cc(=O)[nH]c2cc(Br)ccc12)N1CCCCC1 | > 20 | > 20 | 
42 | O=C(Nc1cccc(F)c1)c1cc(=O)[nH]c2cc(-c3cccc(F)c3)ccc12 | 12 | 10.9 | 
43 | O=C(Nc1ccccn1)c1cc(=O)[nH]c2cc(Br)ccc12 | 11 | 9.8 | Activity (KYSE-410 [3]): 10.8%; Activity (KYSE-410 [4]): 18.5%; Activity (KYSE-410 [5]): 70.8%; IC50 (SK-OV-3): > 20 µM; Activity (KYSE-410 [6]): 18.5%; IC50 (OVCAR-8): > 20 µM; Activity (KYSE-410 [7]): 62.1%; Activity (KYSE-410 [8]): 19.5%; IC50 (MIA PaCa-2 [9]): 21.3 µM
44 | Cc1cc(-c2ccc3c(C(=O)Nc4cccc(F)c4)cc(=O)[nH]c3c2)c(C)cc1F | > 20 | > 20 | 
45 | O=C(Nc1cccc(F)c1)c1cc(=O)[nH]c2cc(-c3ccc(F)nc3)ccc12 | > 20 | > 20 | 
46 | O=C(Nc1cccc(F)c1)c1cc(=O)[nH]c2cc(-c3ccccc3F)ccc12 | > 20 | > 20 | 
47 | O=C(Nc1cc(F)cc(F)c1)c1cc(=O)[nH]c2c(O)cccc12 | > 20 | > 20 | 
48 | O=C(Nc1ccc(C(F)(F)F)cc1)c1cc(=O)[nH]c2cc(Br)ccc12 | > 20 | > 20 | 
49 | O=C(Nc1cc(F)cc(F)c1)c1cc(=O)[nH]c2cc(F)ccc12 | > 20 | > 20 | 
50 | O=C(Nc1cccc(F)c1)c1cc(=O)[nH]c2cc(-c3ccncc3)ccc12 | > 20 | > 20 | 
51 | O=C(Nc1cccc(F)c1)c1cc(=O)[nH]c2cc(-c3ccc(F)c(CO)c3)ccc12 | > 20 | > 20 | 
52 | O=C(Nc1cccc(C(F)(F)F)c1)c1cc(=O)[nH]c2cc(Br)ccc12 | > 20 | > 20 | 
53 | O=C(Nc1cccc(F)c1)c1cc(=O)[nH]c2cc(F)ccc12 | > 20 | > 20 | 
54 | CC(C)(C)c1ccc(-c2ccc3c(C(=O)Nc4cccc(F)c4)cc(=O)[nH]c3c2)cc1 | > 20 | > 20 | 
55 | O=C(Nc1ccc(Cl)cc1)c1ccnc2cc(Br)ccc12 | > 20 | > 20 | 
